In BindingDB's records for doi:10.1021/jm9708588 (National University of Singapore, 1998):

Columns and labels:
[1] = biological target: T1, Muscarinic acetylcholine receptor M1 (Rattus norvegicus, UniProt P08482); assay: Binding affinity to Muscarinic acetylcholine receptor M1 by measuring its ability to displace [3H]pirenzepine from rat cerebral cortex
T1 sequence (P08482 whole entry): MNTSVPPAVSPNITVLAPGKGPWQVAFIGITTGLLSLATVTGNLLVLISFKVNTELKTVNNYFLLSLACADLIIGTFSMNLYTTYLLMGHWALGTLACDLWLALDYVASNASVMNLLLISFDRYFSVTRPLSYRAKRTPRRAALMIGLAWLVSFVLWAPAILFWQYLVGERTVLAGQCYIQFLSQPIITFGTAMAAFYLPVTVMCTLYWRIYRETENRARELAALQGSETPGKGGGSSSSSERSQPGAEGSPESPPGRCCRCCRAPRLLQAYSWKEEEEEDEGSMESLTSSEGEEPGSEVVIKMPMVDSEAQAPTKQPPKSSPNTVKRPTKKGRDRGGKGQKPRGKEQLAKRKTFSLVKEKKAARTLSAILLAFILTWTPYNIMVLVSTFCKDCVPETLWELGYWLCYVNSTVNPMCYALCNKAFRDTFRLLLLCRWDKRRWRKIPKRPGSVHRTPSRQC

[2] = The compound was evaluated for its ability to inhibit [3H]NMS binding to Muscarinic acetylcholine receptor in heart
[3] = biological target: Muscarinic acetylcholine receptor M3 (Rattus norvegicus, UniProt P08483); assay: Binding affinity to Muscarinic acetylcholine receptor M3 by measuring its ability to displace [3H]N-methylscopolamine binding in rat submandibulary gland
Chain of Muscarinic acetylcholine receptor M3 (P08483 whole entry): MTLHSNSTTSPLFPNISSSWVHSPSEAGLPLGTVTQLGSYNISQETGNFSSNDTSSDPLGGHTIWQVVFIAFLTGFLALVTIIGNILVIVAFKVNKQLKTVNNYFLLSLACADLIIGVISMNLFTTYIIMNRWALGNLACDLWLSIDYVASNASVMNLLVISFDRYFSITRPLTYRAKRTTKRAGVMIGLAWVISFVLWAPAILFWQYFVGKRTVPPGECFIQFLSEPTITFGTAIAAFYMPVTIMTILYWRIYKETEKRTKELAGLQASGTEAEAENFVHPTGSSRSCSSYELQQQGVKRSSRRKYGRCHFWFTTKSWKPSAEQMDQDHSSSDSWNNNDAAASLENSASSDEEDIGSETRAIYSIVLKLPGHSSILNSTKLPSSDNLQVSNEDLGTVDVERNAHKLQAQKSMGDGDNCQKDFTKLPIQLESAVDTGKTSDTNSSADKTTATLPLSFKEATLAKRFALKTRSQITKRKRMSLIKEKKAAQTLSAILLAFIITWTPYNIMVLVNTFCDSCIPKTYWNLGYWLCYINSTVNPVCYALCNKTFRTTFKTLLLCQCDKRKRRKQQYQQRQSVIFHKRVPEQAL
In short: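 Rat submandibulary gland membranes prepared in Na+/Mg2+ HEPES buffer pH 7.4. Nonspecific binding defined with 1 μM (±)-QNB. Pellet obtained by centrifugation and counted by scintillation. Triplicate determinations. Ki derived from IC50 by Cheng–Prusoff.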

| Compound | Ki [1] | Ki [2] | Ki [3] |
| --- | --- | --- | --- |
| CC#CCCON=C1CC2CCC(C1)N2C | 0.794 µM | – | – |
| CC#CCON=C1CCN(C)CC1 | 3.98 µM | – | – |
| CCC#CCON=C1CCN(C)CC1 | 3.98 µM | – | – |
| C#CCON=C1CC2CCC(C1)N2C | 1.25 µM | – | – |
| C#CCCON=C1CC2CCC(C1)N2C | 1.58 µM | – | – |
| C#CC(CC)ON=C1CCN(C)CC1 (stereo unspecified) | 6.3 µM | – | – |
| CN1C2CCC1CC(=NO)C2 | 501 µM | – | – |
| C#CC(CC)ON=C1CC2CCC(C1)N2C (stereo unspecified) | 0.316 µM | – | – |
| CON=C1CC2CCC(C1)N2C | 999 µM | – | – |
| CON=C1CCN(C)CC1 | 50.1 µM | – | – |
| C#CCCON=C1CCN(C)CC1 | 1.58 µM | – | – |
| C#CC(C)ON=C1CC2CCC(C1)N2C (stereo unspecified) | 9.99 µM | – | – |
| C#CCCCON=C1CCN(C)CC1 | 7.94 µM | – | – |
| C#CCC(C)ON=C1CC2CCC(C1)N2C (stereo unspecified) | 0.1 µM | – | – |
| CC#CCCON=C1CCN(C)CC1 | 1.99 µM | – | – |
| CN1CCC(=NO)CC1 | 501 µM | – | – |
| C#CC(C)ON=C1CCN(C)CC1 (stereo unspecified) | 5.01 µM | – | – |
| C#CCON=C1CCN(C)CC1 | 50.1 µM | – | – |
| C#CCCCON=C1CC2CCC(C1)N2C | 0.63 µM | – | – |
| CCC#CCON=C1CC2CCC(C1)N2C | 5.01 µM | 63.1 µM | – |
| CC#CCON=C1CC2CCC(C1)N2C | 0.501 µM | – | – |
| C#CCC(C)ON=C1CCN(C)CC1 (stereo unspecified) | 3.16 µM | – | – |
| O=C1CCCN1CC#CCN1CCCC1 [1-[4-(2-oxo-pyrrolidin-1-yl)-but-2-ynyl]-pyrrolidinium] | 0.63 µM | – | – |
| C[N+](C)(C)CC#CCOC(=O)Nc1cccc(Cl)c1 [McN-A-343] | 5.01 µM | – | 2.51 µM |
